Reference: ChEMBL document CHEMBL4334439, “Discovery, Optimization, and Target Identification of Novel Potent Broad-Spectrum Antiviral Inhibitors” (J Med Chem, 2019)
The source made the active and inactive calls. The calls are words filed in the database; no cut-off is given here.

Tests used:
[1] = target: T1, Sialate O-acetylesterase (Homo sapiens) (UniProt Q9HAT2); assay: Binding affinity to SIAE in human Huh7.5.1 cell lysate infected with HCV at 0.1 to 10 uM incubated for 1 hr followed by 10000 mJ/cm2 UV irradiation for 10 mins and subsequent addition of biotin-N3 measured after 1 hr by ABPP Gel-based by LC/MS/MS analysis; type: subcellular
T1 sequence (whole entry): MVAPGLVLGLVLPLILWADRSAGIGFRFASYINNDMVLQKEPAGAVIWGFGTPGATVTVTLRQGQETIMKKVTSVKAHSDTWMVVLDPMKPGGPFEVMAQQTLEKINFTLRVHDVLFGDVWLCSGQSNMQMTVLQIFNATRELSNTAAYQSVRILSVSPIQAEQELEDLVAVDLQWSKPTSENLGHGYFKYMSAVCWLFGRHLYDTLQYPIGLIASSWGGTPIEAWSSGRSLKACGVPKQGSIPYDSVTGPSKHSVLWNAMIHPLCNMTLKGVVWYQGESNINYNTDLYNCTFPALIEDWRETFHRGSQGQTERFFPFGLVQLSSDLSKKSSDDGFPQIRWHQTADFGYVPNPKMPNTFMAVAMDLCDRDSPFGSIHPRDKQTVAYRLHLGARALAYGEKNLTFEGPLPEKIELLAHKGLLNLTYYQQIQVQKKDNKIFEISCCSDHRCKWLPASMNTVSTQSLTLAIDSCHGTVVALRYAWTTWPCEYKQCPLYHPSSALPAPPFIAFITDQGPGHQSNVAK
Method in brief: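 ABPP: Huh7.5.1 cells HCV-infected 2 days were lysed by sonication in PBS with protease inhibitors (~1.5 mg/ml protein). Photo-probe at 1.0–10.0 μM was UV-crosslinked (350 nm, 10000 mJ/cm2, 10 min), then clicked to biotin-N3 (CuSO4/TBTA/TCEP, 1 h RT). Proteins were precipitated, avidin pull-down, washed with SDS, urea, PBS; LC-MS/MS versus negative-probe, competitor and DMSO groups.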

[2] = test system: Hepatitis C virus; assay: Antiviral activity against GFP-fused HCV JFH-1 harboring K78E/E2-G451R/NS3-M260K/NS5A-T462I mutant infected in human Huh7.5.1 cells assessed as reduction in viral infection preincubated for 2 hrs followed by viral infection and measured after 48 hrs by epifluorescence microscopic analysis; type: functional, organism-based; conditions: Hepacivirus hominis
Method in brief: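 Huh7.5.1 cells at 3×10^4/well, cultured overnight at 37 °C in 5% CO2, were pretreated 2 h with compound over 0.0004–0.05 μM. Cells were then infected with HCV-GFP at MOI 1, and GFP expression was imaged by epifluorescence microscopy at 48 hpi.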

[3] = Selectivity index, ratio of CC50 for African green monkey Vero cells to EC50 for CHIKV infected in African green monkey Vero cells; type: toxicity; conditions: read-out: Ratio CC50/EC50
[4] = target: Heat shock protein HSP90 (Homo sapiens) (UniProt P07900+P08238); assay: Binding affinity to HSP90 (unknown origin); type: protein assay
[5] = Cytotoxicity against human Caco2 cells infected with MERS-CoV measured after 48 hrs by WST1 assay; type: cell-based, Caco-2
Method in brief: (§1)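 Cells at 1×10^4/well, cultured overnight at 37 °C, were incubated 48 h with serially diluted compound. Viability was read by WST-1 absorbance (OD450/OD630).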

[6] = Cytotoxicity against human Huh7.5.1 cells assessed as decrease in cell viability after 48 hrs by WST1 assay; type: cell-based
Method in brief: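 Cells seeded at 1 × 10^4 per well and cultured overnight at 37 °C, then incubated 48 h with serially diluted compounds. Viability read with WST-1 reagent as absorbance at OD450/OD630.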

[7] = Cytotoxicity against African green monkey Vero cells infected with RSV assessed as decrease in cell viability after 48 hrs by WST1 assay; type: cell-based; conditions: chlorocebus sabaeus; method in brief: as §1
[8] = Selectivity index, ratio of CC50 for African green monkey Vero cells to EC50 for RSV infected in African green monkey Vero cells; type: toxicity; conditions: read-out: Ratio CC50/EC50
[9] = test system: Hepatitis C virus; assay: Ratio of EC50 for antiviral activity against HCV infected in human Huh7.5.1 cells assessed as decrease in viral infection in presence of uridine to EC50 for antiviral activity against HCV infected in human Huh7.5.1 cells assessed as decrease in viral infection in absence of uridine; type: functional, Hepacivirus hominis
Method in brief: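 HCV antiviral EC50 in Huh7.5.1 cells was measured with 0.5 mM uridine supplemented, and compared with the EC50 obtained without uridine.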

[10] = Selectivity index, ratio of CC50 for human Huh7.5.1 cells to EC50 for EGFP-fused HCV JFH-1 harboring K78E/E2-G451R/NS3-M260K/NS5A-T462I mutant infected in human Huh7.5.1 cells; type: toxicity, cell-based; conditions: read-out: Ratio CC50/EC50
[11] = test system: Hepatitis C virus; assay: Antiviral activity against EGFP-fused HCV JFH-1 harboring K78E/E2-G451R/NS3-M260K/NS5A-T462I mutation infected in human Huh7.5.1 cells assessed as combination index after 2 days in presence of cyclosporin A by qRT-PCR analysis; type: functional, Hepacivirus hominis
Method in brief: (§2)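 In HCVcc-infected Huh7.5.1 cells (1×10^4/well, overnight, 37 °C), compound was given at various concentrations alone or with the named approved antiviral. After 2 days HCV RNA was quantified by qRT-PCR to derive the combination index.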

[12] = test system: Hepatitis C virus; assay: Antiviral activity against EGFP-fused HCV JFH-1 harboring K78E/E2-G451R/NS3-M260K/NS5A-T462I mutation infected in human Huh7.5.1 cells assessed as combination index after 2 days in presence of ribavirin by qRT-PCR analysis; type: functional, Hepacivirus hominis; method in brief: as §2
[13] = test system: Hepatitis C virus; assay: Antiviral activity against EGFP-fused HCV JFH-1 harboring K78E/E2-G451R/NS3-M260K/NS5A-T462I mutation infected in human Huh7.5.1 cells assessed as combination index after 2 days in presence of IFNalpha by qRT-PCR analysis; type: functional, Hepacivirus hominis; method in brief: as §2
[14] = Cytotoxicity against African green monkey Vero cells infected with SFTSV measured after 48 hrs by WST1 assay; type: cell-based; conditions: chlorocebus sabaeus; method in brief: as §1
[15] = test system: Middle East respiratory syndrome-related coronavirus; assay: Antiviral activity against MERS-CoV infected in human Caco2 cells assessed as inhibition of viral replication measured at 18 hrs post-infection by plaque formation assay; type: functional, organism-based; conditions: Caco-2, 18 h
[16] = test system: Severe fever with thrombocytopenia syndrome virus; assay: Antiviral activity against SFTSV infected in African green monkey Vero cells assessed as reduction in viral titre measured at 4 days post infection; type: functional; conditions: 96 h
[17] = test system: Hepatitis C virus; assay: Antiviral activity against EGFP-fused HCV JFH-1 harboring K78E/E2-G451R/NS3-M260K/NS5A-T462I mutation infected in human Huh7.5.1 cells assessed as reduction in viral RNA level after 2 days in presence of daclatasvir by qRT-PCR analysis; type: functional, organism-based; conditions: Hepacivirus hominis
Method in brief: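 Huh7.5.1 cells at 1×10^4/well, grown overnight at 37 °C. HCVcc was mixed with serially diluted compound (top 30 or 6 μM), given alone or with the named drug, and added to the cells. Viral RNA was read by qRT-PCR after 2 days. EC50 is the concentration giving 50% RNA reduction.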

[18] = test system: Hepatitis C virus; assay: Antiviral activity against EGFP-fused HCV JFH-1 harboring K78E/E2-G451R/NS3-M260K/NS5A-T462I mutation infected in human Huh7.5.1 cells assessed as combination index after 2 days in presence of daclatasvir by qRT-PCR analysis; type: functional, Hepacivirus hominis; method in brief: as §2

For `CCN(CC)c1ccc(Oc2ccc(-c3[nH]c4cccc(F)c4c(=O)c3C)cc2F)cc1`, the Activity [1] was “Active”, the Activity [2] was “Dose-dependent effect” and the selectivity ratio [3] was greater than 10. The Activity [4] was “inactive”, the CC50 at 48 h [5] was greater than 2500 nM and the CC50 at 48 h [6] was greater than 2500 nM. The CC50 at 48 h [7] was greater than 2500 nM, the selectivity ratio [8] was greater than 41 and the “Ratio EC50” value [9] was 200. It also gave a selectivity ratio [10] greater than 416, a CI [11] greater than 50 and a CI [12] greater than 50. For the same compound, the CI [13] was “>=10 - 50”, the CC50 at 48 h [14] was greater than 2500 nM and the EC50 [15] was 333 nM. The EC50 [16] was 300 nM, the Activity [17] was “Dose-dependent effect” and the CI [18] was “>=10 - 50”.
